Key:
[1] = test system: Human immunodeficiency virus 1; assay: Antiviral activity against HIV1 harboring reverse transcriptase K103N mutant infected in human […] cells assessed as protection against virus-induced cytopathic effect measured on day 5 post infection by MTT assay; type: functional, cell-based; details: Human immunodeficiency virus 1, 120 h
[2] = test system: Human immunodeficiency virus 1; assay: Ratio of EC50 for HIV-1 harboring reverse transcriptase K103N mutant infected in human MT4 cells to EC50 for HIV1 NL4-3 infected in human MT4 cells; type: functional
Method in brief: (§1)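 Fold change calculated as EC50 against the stated resistant mutant HIV-1 strain divided by EC50 against wild-type NL4-3. Both EC50s come from MTT read-out of virus-induced death in MT-4 cells, mean of two to three independent experiments each in triplicate.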

[3] = Selectivity index, ratio of CC50 for human MT4 cells to EC50 for HIV1 NL4-3 infected in human MT4 cells; type: toxicity, cell-based; details: read-out: Ratio CC50/EC50
Method in brief: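 SI computed as CC50/EC50, using the MTT-based CC50 in uninfected MT-4 cells and the MTT-based EC50 against HIV-1 NL4-3-induced cell death in MT-4 cells. Experiments were run in triplicate, two to three times.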

[4] = test system: Human immunodeficiency virus 1; assay: Antiviral activity against HIV1 harboring reverse transcriptase Y188L mutant infected in human […] cells assessed as protection against virus-induced cytopathic effect measured on day 5 post infection by MTT assay; type: functional, cell-based; details: Human immunodeficiency virus 1, 120 h
[5] = test system: Human immunodeficiency virus 1; assay: Antiviral activity against HIV1 harboring reverse transcriptase Y181C mutant infected in human […] cells assessed as protection against virus-induced cytopathic effect measured on day 5 post infection by MTT assay; type: functional, cell-based; details: Human immunodeficiency virus 1, 120 h
[6] = Cytotoxicity against human MT4 cells assessed as cell viability by MTT assay; type: cell-based
Method in brief: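 Uninfected MT-4 cells scored for viability by MTT. […] Values are means of two to three independent experiments, each run in triplicate.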

[7] = test system: Human immunodeficiency virus 1; assay: Ratio of EC50 for HIV-1 harboring reverse transcriptase Y188L mutant infected in human MT4 cells to EC50 for HIV1 NL4-3 infected in human MT4 cells; type: functional; method in brief: as §1
[8] = test system: Human immunodeficiency virus 1; assay: Ratio of EC50 for HIV-1 harboring reverse transcriptase Y181C mutant infected in human MT4 cells to EC50 for HIV1 NL4-3 infected in human MT4 cells; type: functional; method in brief: as §1
[9] = test system: Human immunodeficiency virus 1; assay: Antiviral activity against HIV1 NL4-3 infected in human […] cells assessed as protection against virus-induced cytopathic effect measured on day 5 post infection by MTT assay; type: functional, cell-based; details: Human immunodeficiency virus 1, NL4-3, 120 h
Method in brief: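 Values are means of two to three independent experiments, each run in triplicate. The lowest detectable concentration is reported where activity fell below the assay limit.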

[10] = test system: Human immunodeficiency virus 1; assay: Antiviral activity against HIV1 harboring reverse transcriptase K103N /[…] double mutant infected in human […] cells assessed as protection against virus-induced cytopathic effect measured on day 5 post infection by MTT assay; type: functional, cell-based; details: Human immunodeficiency virus 1, 120 h
[11] = test system: Human immunodeficiency virus 1; assay: Ratio of EC50 for HIV-1 harboring reverse transcriptase K103N/[…] double mutant infected in human MT4 cells to EC50 for HIV1 NL4-3 infected in human MT4 cells; type: functional; method in brief: as §1

Row | Structure (SMILES) | EC50 [1] | Ratio EC50 [2] | selectivity ratio [3] | EC50 [4] | EC50 [5] | CC50 [6] | Ratio EC50 [7] | Ratio EC50 [8] | EC50 [9] | EC50 [10] | Ratio EC50 [11]
1 | Cc1cc(C)cc(S(=O)(=O)c2c(C(=O)NC(C)C(=O)NCCc3cccs3)[nH]c3ccc(Cl)cc23)c1 (racemic) | 18 nM | 30 | 52800 | > 9800 nM | 129 nM | 9500 nM | >16336 | 215 | 0.6 nM | > 9800 nM | >16336
2 | COc1cccc(F)c1CNC(=O)c1[nH]c2ccc(Cl)cc2c1S(=O)(=O)c1cc(C)cc(C)c1 | 0.6 nM | 1 | > 83200 | – | 399 nM | > 49900 nM | – | 665 | 0.6 nM | 27700 nM | 46243
3 | Cc1cc(C)cc(S(=O)(=O)c2c(C(=O)NC(C)C(=O)NC(C)c3ccccc3)[nH]c3ccc(Cl)cc23)c1 (racemic) | 1.9 nM | 3.2 | > 36900 | 3790 nM | 167 nM | 21700 nM | 6427 | 283 | 0.6 nM | 24900 nM | 42149
4 | Cc1cc(C)cc(S(=O)(=O)c2c(C(=O)NCc3n[nH]c4ccccc34)[nH]c3ccc(Cl)cc23)c1 | 0.6 nM | 1 | > 84500 | 142 nM | 0.6 nM | > 50700 nM | 237 | 1 | 0.6 nM | 548 nM | 913
5 | Cc1cc(C)cc(S(=O)(=O)c2c(C(=O)Nc3cc(C#N)ccn3)[nH]c3ccc(Cl)cc23)c1 | 0.6 nM | 1 | > 89600 | – | 2.2 nM | > 53800 nM | – | 3.7 | 0.6 nM | > 53800 nM | >89622
6 | Cc1cc(C)cc(S(=O)(=O)c2c(C(=O)NCC(=O)NCCc3cccs3)[nH]c3ccc(Cl)cc23)c1 | 1340 nM | 352 | 9480 | > 3580 nM | 321 nM | 35700 nM | >941 | 84 | 3.8 nM | > 3580 nM | >941
7 | Cc1cc(C)cc(S(=O)(=O)c2c(C(=O)NC(c3ccc(Cl)cc3)C3CC3)[nH]c3ccc(Cl)cc23)c1 (racemic) | – | – | > 359 | – | – | > 47400 nM | – | – | 133 nM | – | –
8 | Cc1cn([C@H]2C[C@H](N=[N+]=[N-])[C@@H](CO)O2)c(=O)[nH]c1=O [ZIDOVUDINE] | 16 nM | 4.3 | > 8270 | 33 nM | 6 nM | > 30600 nM | 8.9 | 1.6 | 3.7 nM | 16 nM | –
9 | Cc1cc(C)cc(S(=O)(=O)c2c(C(=O)NCc3cccc(F)c3F)[nH]c3ccc(Cl)cc23)c1 | 0.7 nM | 1 | > 73000 | – | 2 nM | > 51100 nM | – | 2.9 | 0.7 nM | > 51100 nM | >73046
10 | Cc1cc(C)cc(S(=O)(=O)c2c(C(=O)NC(C)C(=O)NCCn3c(C)cnc3[N+](=O)[O-])[nH]c3ccc(Cl)cc23)c1 (racemic) | 170 nM | 850 | 94200 | 4770 nM | 170 nM | 16000 nM | 23850 | 850 | 0.2 nM | 5280 nM | 26405
